# From ChEMBL document CHEMBL2417468, “4β-[4'-(1-(Aryl)ureido)benzamide]podophyllotoxins as DNA topoisomerase I and IIα inhibitors and apoptosis inducing agents” (2013)
# Active and inactive are the calls of the source. The rule behind the calls is not given here.
# What was measured:
# KB = experiment: Growth inhibition of human KB cells after 48 hrs by sulforhodamine B assay; format: functional
# SiHa = experiment: Growth inhibition of human SiHa cells after 48 hrs by sulforhodamine B assay; format: functional
# MCF7 = experiment: Growth inhibition of human MCF7 cells after 48 hrs by sulforhodamine B assay; format: functional; details: MCF7, 48 h
# Gurav = experiment: (§1) Growth inhibition of human Gurav cells after 48 hrs by sulforhodamine B assay; format: functional
# A2780 = experiment: Growth inhibition of human A2780 cells after 48 hrs by sulforhodamine B assay; format: functional
# COLO 205 [1] = experiment: Growth inhibition of human COLO205 cells after 48 hrs by sulforhodamine B assay; format: functional
# A549 = experiment: Growth inhibition of human A549 cells after 48 hrs by sulforhodamine B assay; format: functional
# ZR-75-1 = experiment: Growth inhibition of human ZR-75-1 cells after 48 hrs by sulforhodamine B assay; format: functional
# HOP-62 = experiment: Growth inhibition of human HOP62 cells after 48 hrs by sulforhodamine B assay; format: functional
# DWD = experiment: (§2) Growth inhibition of human DWD cells after 48 hrs by sulforhodamine B assay; format: functional
# [2] = as §2; format: functional
# COLO 205 [3] = experiment: Cytotoxicity against human COLO205 cells assessed as reduction in cellular ATP level at 2 uM after 24 hrs by bioluminescence assay; format: functional, cell-based
# Method in brief: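 Colo-205 cells exposed 24 h at 2 µM, lysed in ice-cold RIPA, debris spun off at 4 °C; intracellular ATP in supernatant by luciferin-luciferase bioluminescence kit; three independent experiments, mean ± S.D., untreated control.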
# COLO 205 [4] = experiment: Cytotoxicity against human COLO205 cells assessed as cell viability at 2 to 4 uM after 24 hrs by MTT assay; format: functional, cell-based
# Method in brief: (§3)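 Colo-205 (RPMI, 10% FCS) and MDA-MB-231 (DMEM, 2 mM glutamax, 10% FCS, penicillin/streptomycin) seeded at 1 104 cells/well, 18 h preincubation; fresh medium with compound at 0.5, 1, 2 and 4 µM for 24 h at 37 °C; MTT 2 h, formazan solubilised, OD 570 nm; DMSO ≤0.25%, DMSO-only wells as untreated control.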
# COLO 205 [5] = experiment: Induction of apoptosis in human COLO205 cells assessed as caspase-3 activation at 2 uM after 24 hrs by ELISA; format: functional, cell-based
# Method in brief: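 Colo-205 cells exposed 24 h at 2 µM; lysates in 2X reaction buffer with DTT plus caspase substrate, 1 h at 37 °C; fluorescence read at ex 400/em 505 nm; three independent experiments, mean ± S.D., versus untreated control.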
# MDA-MB-231 [6] = experiment: Cytotoxicity against human MDA-MB-231 cells assessed as cell viability at <0.5 to 1 uM after 24 hrs by MTT assay; format: functional, cell-based; method in brief: as §3
# MDA-MB-231 [7] = experiment: Cytotoxicity against human MDA-MB-231 cells assessed as cell viability at 2 to 4 uM after 24 hrs by MTT assay; format: functional, cell-based; method in brief: as §3
# COLO 205 [8] = experiment: Cell cycle arrest in human COLO205 cells assessed as accumulation at G0/G1 phase at 2 uM after 24 hrs by propidium iodide staining-based FACS flow cytometric analysis (reference value: 65.23%); format: functional
# [9] = as §1; format: functional
# COLO 205 [10] = experiment: Cell cycle arrest in human COLO205 cells assessed as accumulation at G2/M phase at 2 uM after 24 hrs by propidium iodide staining-based FACS flow cytometric analysis (reference value: 29.52%); format: functional
# COLO 205 [11] = experiment: Cell cycle arrest in human COLO205 cells assessed as accumulation at S phase at 2 uM after 24 hrs by propidium iodide staining-based FACS flow cytometric analysis (reference value: 4.21%); format: functional
# COLO 205 [12] = experiment: Cytotoxicity against human COLO205 cells assessed as viable cells at 2 uM after 24 hrs by trypan blue exclusion assay; format: functional, cell-based
# Method in brief: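 Colo-205 cells treated 24 h at 1, 2 and 4 µM, trypsinised, mixed with 0.4% trypan blue (10 µl per 100 µl cells), counted on haemocytometer; percentage dead cells calculated; triplicate samples.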
# COLO 205 [13] = experiment: Cytotoxicity against human COLO205 cells assessed as cell viability at <0.5 to 1 uM after 24 hrs by MTT assay; format: functional, cell-based; method in brief: as §3
# [14] = biological target: DNA topoisomerase 2-alpha (Homo sapiens) (UniProt P11388); experiment: Inhibition of human topoisomerase 2alpha-mediated relaxation of supercoiled pBR322 DNA at 2 uM after 30 mins by agarose gel electrophoresis
# Method in brief: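 Purified human topoisomerase IIα (4 units) with 200 ng supercoiled pBR322 and compound at 2 µM, 30 min at 30 °C in 10 mM Tris-HCl pH 7.9, 50 mM NaCl, 5 mM MgCl2, 1 mM EDTA, 1 mM ATP, 15 µg/mL BSA; EDTA-stopped; 1% agarose gel in TAE, ethidium bromide, UV visualisation.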
# COLO 205 [15] = experiment: Induction of apoptosis in human COLO205 cells assessed as caspase-3 activation at 2 uM after 24 hrs by Western blotting analysis; format: functional, cell-based
# Method in brief: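 Colo-205 cells grown to 80% confluency, 2 µM final for 24 h; RIPA lysates with protease inhibitors, Bradford-quantified, 50 µg protein per lane on 12% SDS-PAGE, PVDF transfer, probed overnight at 4 °C for active caspase-3, β-actin as loading control, chemiluminescent detection.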
# DNA topoisomerase 2-alpha (Homo sapiens), sequence (P11388 whole entry): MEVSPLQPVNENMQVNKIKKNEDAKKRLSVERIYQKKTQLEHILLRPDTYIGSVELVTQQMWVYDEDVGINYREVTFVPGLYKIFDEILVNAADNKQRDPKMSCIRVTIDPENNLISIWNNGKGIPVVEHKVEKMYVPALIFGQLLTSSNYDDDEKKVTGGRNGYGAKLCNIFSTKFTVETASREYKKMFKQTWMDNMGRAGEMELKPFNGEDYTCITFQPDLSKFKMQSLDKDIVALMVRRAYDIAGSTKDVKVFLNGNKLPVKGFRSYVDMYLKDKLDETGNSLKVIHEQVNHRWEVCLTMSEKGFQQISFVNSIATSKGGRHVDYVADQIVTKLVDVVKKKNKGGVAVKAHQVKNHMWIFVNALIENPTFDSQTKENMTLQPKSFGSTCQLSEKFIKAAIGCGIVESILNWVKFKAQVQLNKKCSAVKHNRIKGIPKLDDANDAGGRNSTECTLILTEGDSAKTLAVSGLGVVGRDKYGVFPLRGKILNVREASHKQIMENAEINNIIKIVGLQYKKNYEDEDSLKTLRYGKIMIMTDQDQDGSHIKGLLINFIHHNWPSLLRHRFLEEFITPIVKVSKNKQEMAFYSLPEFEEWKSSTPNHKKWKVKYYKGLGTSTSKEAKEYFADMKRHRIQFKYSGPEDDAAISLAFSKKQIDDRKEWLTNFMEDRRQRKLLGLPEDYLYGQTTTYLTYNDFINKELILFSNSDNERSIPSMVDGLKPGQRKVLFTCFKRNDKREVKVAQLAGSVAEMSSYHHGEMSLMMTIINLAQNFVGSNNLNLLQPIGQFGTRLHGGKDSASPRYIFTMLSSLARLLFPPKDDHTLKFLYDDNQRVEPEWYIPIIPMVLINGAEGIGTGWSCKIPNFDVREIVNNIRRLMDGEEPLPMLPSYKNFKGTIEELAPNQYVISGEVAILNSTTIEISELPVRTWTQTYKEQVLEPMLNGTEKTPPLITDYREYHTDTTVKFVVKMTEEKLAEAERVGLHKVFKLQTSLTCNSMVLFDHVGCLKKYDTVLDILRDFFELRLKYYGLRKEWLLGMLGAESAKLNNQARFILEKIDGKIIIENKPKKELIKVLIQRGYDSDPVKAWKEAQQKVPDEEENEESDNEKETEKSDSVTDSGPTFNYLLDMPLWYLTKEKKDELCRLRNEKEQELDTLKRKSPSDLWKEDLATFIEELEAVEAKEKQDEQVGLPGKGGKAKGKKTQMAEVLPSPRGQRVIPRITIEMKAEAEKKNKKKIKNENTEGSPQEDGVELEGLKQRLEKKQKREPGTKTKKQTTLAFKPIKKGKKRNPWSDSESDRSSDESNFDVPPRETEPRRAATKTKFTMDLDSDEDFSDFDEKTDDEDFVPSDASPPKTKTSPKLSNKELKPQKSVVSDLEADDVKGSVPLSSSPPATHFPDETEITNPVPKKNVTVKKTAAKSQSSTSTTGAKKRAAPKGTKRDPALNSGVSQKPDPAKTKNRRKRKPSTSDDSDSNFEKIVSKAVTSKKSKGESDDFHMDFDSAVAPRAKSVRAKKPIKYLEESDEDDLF
Compound,GI50 (KB),GI50 (SiHa),GI50 (MCF7),GI50 (Gurav),GI50 (COLO 205 [1]),GI50 (HOP-62),"GI50 (A2780; A2780, 48 h)","GI50 (A549; A549, 48 h)","GI50 (ZR-75-1; ZR-75-1, 48 h)","GI50 (COLO 205 [1]; COLO 205, 48 h)",GI50 [2],GI50 [9],"GI50 (HOP-62; HOP-62, 48 h)",further results
COc1cc([C@@H]2c3cc4c(cc3[C@@H](NC(=O)c3ccc(NC(=O)Nc5c(Cl)cccc5Cl)cc3)[C@H]3COC(=O)[C@H]23)OCO4)cc(OC)c1OC,2800 nM,inactive,150 nM,inactive,inactive,inactive,,,,,,,,GI50 (A2780): inactive; GI50 (A549): inactive; GI50 (ZR-75-1): inactive; GI50 (DWD): inactive
COc1cc([C@@H]2c3cc4c(cc3[C@@H](NC(=O)c3ccc(NC(=O)Nc5cc(C(F)(F)F)cc(C(F)(F)F)c5)cc3)[C@H]3COC(=O)[C@H]23)OCO4)cc(OC)c1OC,2600 nM,inactive,2700 nM,inactive,inactive,inactive,2300 nM,2980 nM,2220 nM,,,,,GI50 (DWD): inactive
COc1cc([C@@H]2c3cc4c(cc3[C@@H](NC(=O)c3ccc(NC(=O)NCc5ccco5)cc3)[C@H]3COC(=O)[C@H]23)OCO4)cc(OC)c1OC,1930 nM,inactive,2900 nM,inactive,,inactive,2300 nM,2620 nM,2600 nM,2340 nM,2500 nM,,,
COc1ccc(NC(=O)Nc2ccc(C(=O)N[C@@H]3c4cc5c(cc4[C@@H](c4cc(OC)c(OC)c(OC)c4)[C@H]4C(=O)OC[C@@H]43)OCO5)cc2)cc1,2310 nM,inactive,1100 nM,,,,1350 nM,1500 nM,180 nM,20 nM,1700 nM,240 nM,120 nM,Activity (COLO 205 [3]): Active; Activity (COLO 205 [4]): Active; Activity (COLO 205 [5]): Active; Activity (MDA-MB-231 [6]): inactive; Activity (MDA-MB-231 [7]): Active; Activity (COLO 205 [8]): 76.61%; Activity (COLO 205 [10]): 17.88%; Percent of cells in S phase (COLO 205 [11]): 5.09%; Activity (COLO 205 [12]): Active; Activity (COLO 205 [13]): inactive; Inhibition of relaxation (qualitative call) [14]: Active; Activity (COLO 205 [15]): Active
COc1cccc2c1C(=O)c1c(O)c3c(c(O)c1C2=O)C[C@@](O)(C(=O)CO)C[C@@H]3O[C@H]1C[C@H](N)[C@H](O)[C@H](C)O1 [DOXORUBICIN],170 nM,170 nM,170 nM,,,,160 nM,,,140 nM,100 nM,170 nM,140 nM,
COc1cc([C@@H]2c3cc4c(cc3[C@@H](NC(=O)c3ccc(NC(=O)Nc5cccc6ccccc56)cc3)[C@H]3COC(=O)[C@H]23)OCO4)cc(OC)c1OC,inactive,2300 nM,110 nM,,,inactive,2220 nM,2010 nM,2000 nM,2230 nM,,2900 nM,,GI50 (DWD): inactive
COc1cc([C@@H]2c3cc4c(cc3[C@@H](NC(=O)c3ccc(NC(=O)Nc5ccc(F)c(Cl)c5)cc3)[C@H]3COC(=O)[C@H]23)OCO4)cc(OC)c1OC,2010 nM,inactive,120 nM,inactive,,,,1500 nM,2900 nM,2520 nM,2610 nM,,2710 nM,GI50 (A2780): inactive
COc1cc([C@@H]2c3cc4c(cc3[C@@H](NC(=O)c3ccc(NC(=O)Nc5cc(C)cc(C)c5)cc3)[C@H]3COC(=O)[C@H]23)OCO4)cc(OC)c1OC,2310 nM,inactive,150 nM,,inactive,inactive,,,2910 nM,,1600 nM,2700 nM,,GI50 (A2780): inactive; GI50 (A549): inactive
COc1cc([C@@H]2c3cc4c(cc3[C@@H](NC(=O)c3ccc(NC(=O)NCCBr)cc3)[C@H]3COC(=O)[C@H]23)OCO4)cc(OC)c1OC,inactive,210 nM,140 nM,,,,140 nM,100 nM,160 nM,10 nM,170 nM,1850 nM,100 nM,Activity (COLO 205 [3]): Active; Activity (COLO 205 [4]): Active; Activity (COLO 205 [5]): Active; Activity (MDA-MB-231 [6]): inactive; Activity (MDA-MB-231 [7]): Active; Activity (COLO 205 [8]): 74.1%; Activity (COLO 205 [10]): 19.94%; Percent of cells in S phase (COLO 205 [11]): 5.96%; Activity (COLO 205 [12]): Active; Activity (COLO 205 [13]): inactive; Inhibition of relaxation (qualitative call) [14]: Active; Activity (COLO 205 [15]): Active
COc1cc([C@@H]2c3cc4c(cc3[C@@H](NC(=O)c3ccc(NC(=O)Nc5cccc(Cl)c5)cc3)[C@H]3COC(=O)[C@H]23)OCO4)cc(OC)c1OC,inactive,inactive,2600 nM,,,,2800 nM,,2900 nM,2600 nM,2300 nM,2010 nM,2500 nM,GI50 (A549): inactive
COc1cc([C@@H]2c3cc4c(cc3[C@@H](NC(=O)c3ccc(NC(=O)Nc5ccc(Br)s5)cc3)[C@H]3COC(=O)[C@H]23)OCO4)cc(OC)c1OC,2500 nM,2900 nM,120 nM,inactive,inactive,,2100 nM,1400 nM,2400 nM,,100 nM,,2600 nM,
COc1cc([C@@H]2c3cc4c(cc3[C@@H](NC(=O)c3ccc(NC(=O)NCCCl)cc3)[C@H]3COC(=O)[C@H]23)OCO4)cc(OC)c1OC,210 nM,inactive,100 nM,,,,1300 nM,1120 nM,2900 nM,10 nM,1600 nM,100 nM,120 nM,Activity (COLO 205 [3]): Active; Activity (COLO 205 [4]): Active; Activity (COLO 205 [5]): Active; Activity (MDA-MB-231 [6]): inactive; Activity (MDA-MB-231 [7]): Active; Activity (COLO 205 [8]): 76.22%; Activity (COLO 205 [10]): 18.15%; Percent of cells in S phase (COLO 205 [11]): 5.62%; Activity (COLO 205 [12]): Active; Activity (COLO 205 [13]): inactive; Inhibition of relaxation (qualitative call) [14]: Active; Activity (COLO 205 [15]): Active
